Experiment [1] deals with Anti-estrogen binding site (AEBS) (Homo sapiens) (UniProt Q15125+Q9UBM7). Description: Relative binding affinity against Antiestrogen binding site(AEBS). The format is functional. Conditions: Rattus norvegicus. The essentials:
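Rat liver microsomal fraction was first incubated 2 h at 4 °C with 2 µM diethylstilbestrol to saturate ER sites. It was then incubated 18 h at 4 °C with competitor (1×10⁻⁹ to 3×10⁻⁶ M) and ³H-tamoxifen (1×10⁻⁹ M) in 35% DMF–TEA buffer. Charcoal-dextran was added for 15 min at 4 °C, the tubes were centrifuged at 1000g, and the supernatant was counted.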

Experiment [2] has as its target T1, Estrogen receptor (Rattus norvegicus) (UniProt P06211+Q62986). The experiment in a line: Relative binding affinity against estrogen receptor(ER). The format is protein assay. The essentials:
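Uterine cytosol came from immature rats primed with 0.1 µg E2 24 h before sacrifice. It was incubated 18–20 h at 4 °C, in triplicate, with competitor (10⁻⁴–10⁻⁹ M) and ³H-E2 (5×10⁻⁹ M) in TEA buffer, pH 7.4, containing 7% DMF. Free ligand was removed with charcoal-dextran (20 min), and bound radioactivity was measured by scintillation counting.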

Experiment [3] has as its target Estrogen receptor beta (Rattus norvegicus) (UniProt Q62986). The experiment in a line: Mean percent inhibition of Estrogen receptor beta in rat. On the set-up: concentration or dose not given beside the values. The following applies: concentration not given here. The method, boiled down: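 Immature female rats were dosed subcutaneously with 10 µg/rat for three days together with 0.3 µg E2 at a separate site. Uterine weight was read 24 h after the last dose. Inhibition of E2-stimulated uterine growth was calculated from the mean uterine weights of the vehicle-alone, E2-alone and compound-plus-E2 groups.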

Experiment [4] addresses T1, Estrogen receptor (Rattus norvegicus). Description: Antiestrogenic activity in presence of unlabeled estradiol as mean uterine weight in rats after 0.3 ug dose. The format is functional. The method, boiled down:
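Immature female Charles Foster rats (21–23 days old, 25–40 g) were given 10 µg/rat of compound subcutaneously in 0.1 mL propylene glycol–0.9% saline (1:1, v/v) on three consecutive days. They were co-injected with 0.3 µg E2 at a different site. Controls got E2 plus vehicle. Uteri were weighed 24 h after the last injection. Values are mean ± SD, 6–9 animals.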

The target is the same in experiment [5]. The experiment in a line: Estrogenic activity as mean uterine weight in rats on 10 ug dose. The format is functional. The essentials: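 Immature female Charles Foster rats (21–23 days old, 25–40 g) received 10 µg/rat subcutaneously, suspended in 0.1 mL propylene glycol–0.9% saline (1:1, v/v), daily for three days. Controls received vehicle alone. Uterine wet weight was taken at autopsy 24 h after the final dose and given as mean ± SD in mg from 6–9 animals.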

Where only a bound is given, the exact number is not on record here.

Sequence of Estrogen receptor beta (Rattus norvegicus) (Q62986 whole entry): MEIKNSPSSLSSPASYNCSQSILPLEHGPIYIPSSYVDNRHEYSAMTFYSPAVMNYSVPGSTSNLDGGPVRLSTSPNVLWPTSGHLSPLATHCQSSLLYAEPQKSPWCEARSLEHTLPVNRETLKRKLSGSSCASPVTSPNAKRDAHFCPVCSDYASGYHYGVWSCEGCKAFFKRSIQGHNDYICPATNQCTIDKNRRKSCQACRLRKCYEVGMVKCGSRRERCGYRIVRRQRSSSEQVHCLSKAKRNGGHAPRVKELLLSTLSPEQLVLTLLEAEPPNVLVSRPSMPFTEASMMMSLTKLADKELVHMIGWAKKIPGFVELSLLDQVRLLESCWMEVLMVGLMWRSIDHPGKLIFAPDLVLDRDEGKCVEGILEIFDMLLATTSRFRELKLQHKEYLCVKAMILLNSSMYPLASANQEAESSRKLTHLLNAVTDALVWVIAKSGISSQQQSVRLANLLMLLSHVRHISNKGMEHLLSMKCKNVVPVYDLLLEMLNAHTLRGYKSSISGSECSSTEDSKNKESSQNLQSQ

In general, inhibition refers to the percentage by which the read-out fell short of the control. As to `CC1=C(c2ccccc2)C(c2ccc(OCCN3CCCC3)cc2)Oc2ccccc21` (configuration not stated), the relative binding affinity (RBA) worked out at 150 in experiment [1] and 9.9 in experiment [2]. This compound also registered an inhibition in experiment [3] of 56%. Moreover, the Mean weight in experiment [4] was 27 mg; in experiment [5], 27.2 mg.

In the case of `CN(C)CCOc1ccc(C2Oc3ccccc3C=C2c2ccccc2)cc1` (configuration not stated), the results for the relative binding affinity (RBA) in experiment [1] and in experiment [2] were 98 and 0.11, respectively. In addition, the inhibition in experiment [3] came out at 30%. Also, the Mean weight turned out to be 36.5 mg in experiment [4] and 33.9 mg in experiment [5].

For the compound `COc1ccc2c(c1)OC(c1ccc(OCCN3CCCC3)cc1)C(c1ccccc1)=C2` (configuration not stated), the figures for the relative binding affinity (RBA) in experiment [1] and in experiment [2] were 66 and 0.4, respectively. The same compound returned an inhibition in experiment [3] of 48%.

Consider `CCC1=C(c2ccccc2)C(c2ccc(OCCN3CCCC3)cc2)Oc2cc(OC)ccc21` (configuration not stated), for which the relative binding affinity (RBA) in experiment [1] came to 51; in experiment [2] it was 2.1. Also, the inhibition in experiment [3] is 0%. Also, the Mean weight in experiment [4] stood at 40.6 mg; in experiment [5], 34.5 mg.

Compound `C1=C(c2ccccc2)C(c2ccccc2OCCN2CCCCC2)Oc2ccccc21` (configuration not stated) came in with a relative binding affinity (RBA) in experiment [2] of less than 0.001. In experiment [3], this compound showed an inhibition of 0%. The results for the Mean weight in experiment [4] and in experiment [5] were 43.1 mg and 11.1 mg, respectively.

On to `C1=C(c2ccccc2)C(c2ccc(OCCN3CCCC3)cc2)Oc2ccccc21` (configuration not stated), for which the relative binding affinity (RBA) in experiment [1] stood at 134; in experiment [2], 0.5. Besides, the inhibition in experiment [3] is 56%. Also, the Mean weight in experiment [4] came out at 26.6 mg.

Turning to `CCCCNCC(O)COc1ccc(C2Oc3ccccc3C=C2c2ccccc2)cc1` (configuration not stated), the inhibition in experiment [3] amounted to 0%. For the same compound, the Mean weight in experiment [4] was 45.9 mg; in experiment [5], 8.7 mg.

For the compound `C1=C(c2ccccc2)C(c2ccc(OCCN3CCCCC3)cc2)Oc2ccccc21` (configuration not stated), the relative binding affinity (RBA) was found to be 225 in experiment [1] and 0.3 in experiment [2]. The inhibition in experiment [3] was 75%.

In turn, `C1=C(c2ccccc2)C(c2cccc(OCCN3CCCCC3)c2)Oc2ccccc21` (configuration not stated) registered a relative binding affinity (RBA) in experiment [2] of less than 0.001. Also, the inhibition in experiment [3] was 0%. In addition, the Mean weight in experiment [4] turned out to be 42.2 mg; in experiment [5] it was 17.4 mg.

For `C1=C(c2ccccc2)C(c2ccc(OCCN3CCCCCC3)cc2)Oc2ccccc21` (configuration not stated), the results for the relative binding affinity (RBA) in experiment [1] and in experiment [2] were 153 and 0.24, respectively. For the same compound, the inhibition in experiment [3] was 61%. The Mean weight in experiment [4] amounted to 23.1 mg; in experiment [5], 19.3 mg.

Regarding `OCC(O)COc1ccc(C2Oc3ccccc3C=C2c2ccccc2)cc1` (configuration not stated), the Mean weight in experiment [4] came out at 38.8 mg; in experiment [5], 20.7 mg.

Turning to `Oc1ccc(C2Oc3ccccc3C=C2c2ccccc2)cc1` (configuration not stated), in experiment [2], the relative binding affinity (RBA) is 0.05. Besides, the inhibition in experiment [3] was determined as 0%. For the same compound, the Mean weight stood at 45.5 mg in experiment [4] and 12.6 mg in experiment [5].
